According to paper PMC2717697 (The Journal of General Physiology, 2009):
Residue numbers refer to the chain shown, from its start. One block for each compound: values may come before it.

Experiments:
Format in all cases: cell-based
[1] = molecular target: T1, E363Q mutant CNGA1 channel (Bos taurus, UniProt Q00194, E363Q); test: Block of E363Q single-channel currents by extracellular Mg^2+
T1 sequence (Q00194 1-690 E363Q): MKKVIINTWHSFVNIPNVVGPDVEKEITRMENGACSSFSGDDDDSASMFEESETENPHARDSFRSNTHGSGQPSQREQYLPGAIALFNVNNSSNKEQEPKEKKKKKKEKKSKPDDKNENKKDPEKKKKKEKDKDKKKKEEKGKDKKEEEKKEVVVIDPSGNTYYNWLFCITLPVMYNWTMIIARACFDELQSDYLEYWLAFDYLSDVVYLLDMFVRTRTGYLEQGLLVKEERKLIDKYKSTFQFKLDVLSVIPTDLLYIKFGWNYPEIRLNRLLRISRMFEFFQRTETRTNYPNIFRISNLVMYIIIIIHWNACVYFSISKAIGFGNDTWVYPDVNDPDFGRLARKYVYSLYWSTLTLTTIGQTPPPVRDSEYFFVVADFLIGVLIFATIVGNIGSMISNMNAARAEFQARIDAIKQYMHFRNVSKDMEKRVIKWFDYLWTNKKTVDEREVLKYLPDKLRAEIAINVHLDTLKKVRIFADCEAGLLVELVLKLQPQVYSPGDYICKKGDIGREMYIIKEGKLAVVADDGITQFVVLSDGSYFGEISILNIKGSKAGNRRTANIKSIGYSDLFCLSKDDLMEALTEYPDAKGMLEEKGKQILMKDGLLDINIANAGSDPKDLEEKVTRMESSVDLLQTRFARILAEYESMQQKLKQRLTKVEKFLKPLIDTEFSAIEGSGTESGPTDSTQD
How it was run: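 Xenopus laevis oocytes were collagenase-defolliculated, cRNA-injected, and kept at 18°C. […] E363Q single-channel currents were recorded at 120 or −120 mV with or without 0.1 mM extracellular Mg2+, one patch per trace. Filtering was 1 kHz and sampling 10 kHz. Amplitudes are mean ± SEM, n = 5–20.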

[2] = test system: WT and E363Q CNGA1 channels; conditions: fit of Eq. 1 to G-V relations 10 to 200 mV, WT and E363Q together
[3] = molecular target: T2, wild-type CNGA1 channels (Bos taurus, UniProt Q00194)
T2 sequence (Q00194 1-690): T1 sequence (Q00194 1-690 E363Q) with Q363E

[4] = molecular target: T1, E363Q mutant CNGA1 channel
[5] = molecular target: T3, wild-type (WT) CNGA1 channel (Bos taurus, UniProt Q00194); test: Voltage-dependent block by intracellular PhTx, wild type
T3 sequence (Q00194 1-690): T1 sequence (Q00194 1-690 E363Q) with Q363E
How it was run: (§1)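 WT or mutant CNGA1 cRNA was injected into collagenase-defolliculated Xenopus oocytes. […] I-V curves were taken from −80 mV holding with steps of −200 to 200 mV in 10-mV increments. No-cGMP currents were subtracted as background. Recordings were made with or without 10 µM intracellular PhTx, and fraction unblocked (I/Io) was reported as mean ± SEM, n = 4–6.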

[6] = molecular target: T4, I386A mutant CNGA1 channel (Bos taurus, UniProt Q00194, I386A); test: Voltage-dependent block by intracellular PhTx, I386A
T4 sequence (Q00194 1-690 I386A): T1 sequence (Q00194 1-690 E363Q) with Q363E, I386A
How it was run: as §1

[7] = molecular target: T5, F387A mutant CNGA1 channel (Bos taurus, UniProt Q00194, F387A); test: Voltage-dependent block by intracellular PhTx, F387A
T5 sequence (Q00194 1-690 F387A): T1 sequence (Q00194 1-690 E363Q) with Q363E, F387A
How it was run: as §1

[8] = molecular target: T6, I390A mutant CNGA1 channel (Bos taurus, UniProt Q00194, I390A); test: Voltage-dependent block by intracellular PhTx, I390A
T6 sequence (Q00194 1-690 I390A): T1 sequence (Q00194 1-690 E363Q) with Q363E, I390A
How it was run: as §1

[9] = molecular target: T7, V384A mutant CNGA1 channel (Bos taurus, UniProt Q00194, V384A); test: Voltage-dependent block by intracellular PhTx, V384A
T7 sequence (Q00194 1-690 V384A): T1 sequence (Q00194 1-690 E363Q) with Q363E, V384A
How it was run: as §1

[10] = molecular target: T8, T389A mutant CNGA1 channel (Bos taurus, UniProt Q00194, T389A); test: Voltage-dependent block by intracellular PhTx, T389A
T8 sequence (Q00194 1-690 T389A): T1 sequence (Q00194 1-690 E363Q) with Q363E, T389A
How it was run: as §1

[11] = read-out: appKd, Boltzmann fit of I/Io at 10 µM intracellular PhTx
[12] = valence of block, Boltzmann fit

Ki ([1]; read-out: estimated Ki, −120 mV, estimated from 37% reduction at 100 µM): 170000 nM
reduction of single-channel current amplitude ([1]; −120 mV, 100 µM external Mg^2+): 37%
Compound: [Mg+2] [Mg^2+]

Kd ([2]; read-out: KL): 78000 ± 4000 nM
valence factor of KL [3]: 0.04
Hill coefficient (n) ([3]; common to −200 and 200 mV): 1.48 ± 0.03
variation of KL ([3]; over 400 mV (−200 to 200 mV)): twofold
valence factor of KL [4]: −0.1
Hill coefficient (n) ([4]; common to 40 and 200 mV): 1.44 ± 0.01
Compound: Nc1nc2c(ncn2[C@@H]2O[C@@H]3COP(=O)(O)O[C@H]3[C@H]2O)c(=O)[nH]1 [cGMP, cyclic GMP]
Hill coefficient (n) [2]: 1.44 ± 0.06

Compound: philanthotoxin [PhTx]
Kd [5, 11]: 1600 nM
Z [5, 12]: 2.48 ± 0.07
Kd [6, 11]: 830 nM
Z [6, 12]: 2.55 ± 0.07
Kd [7, 11]: 52000 nM
Z [7, 12]: 0.96 ± 0.02
Kd [8, 11]: 1200 nM
Z [8, 12]: 2.67 ± 0.08
Kd [9, 11]: 3500 nM
Z [9, 12]: 2.81 ± 0.09
Kd [10, 11]: 1600 nM
Z [10, 12]: 2.25 ± 0.06
